From ChEMBL document CHEMBL1131474, “Asymmetric synthesis and pharmacology of methylphenidate and its para-substituted derivatives” (J Med Chem, 1998)

How the values were obtained:
Assay type in all cases: functional
[1] = species: Rattus norvegicus; assay: Ability to inhibit the uptake of dopamine [3H]DA in to rat brain synaptosomes
How it was run: (§1)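 Crude S1 synaptosomes from male Sprague–Dawley rat frontal/temporal cortex and striatum (sucrose–Tris–glucose, pH 7.4; 1000g, 15 min, 4 °C). Five drug levels, triplicate, with [3H]DA 25 nM or [3H]l-NE 50 nM final, in pargyline-containing Tris saline buffer. Preincubation 5 min, then 5 min uptake at 37 °C. Filtered, counted by scintillation, 0 °C uptake subtracted. IC50 read from sigmoidal fit.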

[2] = Eudisimic ratio for DA uptake is the ratio of the IC50 values l-isomer and d-isomer
How it was run: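 Eudismic ratio: IC50 of the l-isomer divided by IC50 of the d-isomer for each enantiomeric pair. IC50s came from rat synaptosomal [3H]DA or [3H]l-NE uptake, with five drug concentrations in triplicate and 5 min at 37 °C.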

[3] = species: Rattus norvegicus; assay: Ability to inhibit the uptake of norepinephrine [3H]-NE in to rat brain synaptosomes; how it was run: as §1

**Q.** What does the source list for `COC(=O)[C@H](c1ccc(OC)cc1)[C@H]1CCCCN1`?
**A.** IC50 [1]: 0.205 µM; Eudismic ratio [2]: 17.5; IC50 [3]: 0.073 µM

**Q.** Which IC50 [1] does the source give for `COC(=O)[C@@H](c1ccccc1)[C@@H]1CCCCN1` here?
**A.** 1.47 µM

**Q.** And the IC50 [3]?
**A.** 0.876 µM

**Q.** Which results are given for `COC(=O)[C@@H](c1ccc(Br)cc1)[C@@H]1CCCCN1`?
**A.** IC50 [1]: 0.408 µM; IC50 [3]: 0.248 µM

**Q.** What does the source list for `COC(=O)C(c1ccccc1)C1CCCCN1` (racemic) [METHYLPHENIDATE]?
**A.** IC50 [1]: 0.438 µM; IC50 [3]: 0.171 µM

**Q.** Which results are given for `COC(=O)[C@@H](c1ccc(OC)cc1)[C@@H]1CCCCN1`?
**A.** IC50 [1]: 3.59 µM; IC50 [3]: 1.3 µM

**Q.** Which IC50 [1] does the source give for `COC(=O)[C@H](c1ccc(Br)cc1)[C@H]1CCCCN1` here?
**A.** 0.0225 µM

**Q.** And the IC50 [3]?
**A.** 0.00934 µM

**Q.** Which IC50 [1] does the source give for `COC(=O)[C@H](c1ccccc1)[C@H]1CCCCN1` [DEXMETHYLPHENIDATE] here?
**A.** 0.171 µM

**Q.** And the IC50 [3]?
**A.** 0.128 µM
